High-throughput results from PubChem.
Only some compounds are listed: those with a hit (about 2.2% of all), similar ones and a draw of the others.
Wee1 stabilizer = Wee1 degradation inhibitors, primary screen, cell-based, HeLa, Wee1K328M-luciferase, luminescence | AID 1321, 2008 | HeLa Luc-Wee1K328M stability; 100% = proteasome inhibitor MG132 effect | Wee1-like protein kinase (Homo sapiens), P30291 | 220,000 compounds, 1.2% hits | reporter increase, % at 5 µM;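 active = activation above the mean of all tested compounds plus 3 SD, set per screening run, cut at about 8.8% in these data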;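 also: cells exposed to compound for 20 h before luminescence read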
Insulin prom inh = inhibitors of insulin promoter-driven GFP, primary screen, imaging, TRM-6 cells, eGFP reporter, cell count; reporter expression induced with tamoxifen; inhibition, % at 2 µM; 130,000 compounds, 0.9% hits; AID 1273, 2008;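 active = inhibition above the mean plus 3 SD, with well images judged a real hit on visual review, cut at about 60% in these data, passing the limit was not always enough; inconclusive = inhibition over the cutoff but images rejected on review; inactive = inhibition not above the cutoff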
RBBP9 inh = human RBBP9 inhibitors, primary screen, biochemical, fluorescence polarization, FP-Rh probe, HTS; Serine hydrolase RBBP9 (Homo sapiens), O75884; recombinant RBBP9; inhibition, % at 7.94 µM; 220,000 compounds, 0.2% hits; AID 1515, 2009;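 active = inhibition above the campaign mean of all tested compounds plus 3 SD, cut at about 14% in these data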
Target sequence (O75884 whole entry, looked up): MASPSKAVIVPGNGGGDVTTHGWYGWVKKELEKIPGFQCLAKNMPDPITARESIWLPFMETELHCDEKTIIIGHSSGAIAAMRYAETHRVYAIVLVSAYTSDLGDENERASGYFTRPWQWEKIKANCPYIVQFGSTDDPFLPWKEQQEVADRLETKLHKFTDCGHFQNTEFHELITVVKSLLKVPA
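System: RBBP9 protein / Quantity: 2.5 µM RBBP9 dispensing solution, before mixing / Also added: Serine-hydrolase probe FP-Rh, 375 nM pre-mixing / Dosing: 7.94 µM single dose, 0.794% DMSO / Timing: enzyme-compound preincubation 30 min, then probe labeling 45 min, 25 °C / Signal: FP readout at 525/598 nm / Controls: DMSO-treated enzyme wells and wells lacking RBBP9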
MDM2 E3 inh = MDM2-luciferase reporter signal enhancers, primary screen, MDM2 E3 ligase inhibitor project, cell-based, luminescence, 1536-well | E3 ubiquitin-protein ligase Mdm2 (Homo sapiens), Q00987 | cell-based MDM2 ubiquitination luciferase reporter, 2 h; 0 = plate control, 100 = twice control, blank-subtracted | signal enhancement, % at 5 µM | 210,000 compounds, 0.11% hits;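 active = signal enhancement of 30% or more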;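 also: luminescence tracks abundance of the self-degrading MDM2-luciferase fusion protein; higher signal means inhibition of MDM2 E3 ligase activity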
Target sequence (Q00987 whole entry, looked up, the tested form may be a part): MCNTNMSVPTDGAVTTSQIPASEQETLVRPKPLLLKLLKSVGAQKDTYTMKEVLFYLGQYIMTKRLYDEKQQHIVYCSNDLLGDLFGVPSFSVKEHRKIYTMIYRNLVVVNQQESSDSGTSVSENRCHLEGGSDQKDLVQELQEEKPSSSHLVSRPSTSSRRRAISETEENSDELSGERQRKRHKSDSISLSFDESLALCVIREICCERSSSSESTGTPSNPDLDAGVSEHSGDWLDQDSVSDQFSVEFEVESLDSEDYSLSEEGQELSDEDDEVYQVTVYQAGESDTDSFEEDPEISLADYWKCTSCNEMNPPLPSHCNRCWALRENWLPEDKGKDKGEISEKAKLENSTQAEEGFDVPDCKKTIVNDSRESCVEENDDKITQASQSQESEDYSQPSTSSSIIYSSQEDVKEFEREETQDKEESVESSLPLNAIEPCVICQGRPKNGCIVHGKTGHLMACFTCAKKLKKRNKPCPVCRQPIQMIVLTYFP
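Test system: stable mammalian line carrying autodegrading MDM2–luciferase fusion reporter; quantity: 2000 cells in each well; times: 4 h cell settling then 2 h compound exposure, 37 °C; detection: luminescence with SteadyLite reagent, 15 min at room temperature; evaluation: percent signal gain over controls, blank-subtracted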
Hsp70 activator = Hsp70 transcriptional activators, primary screen, cell-based, HeLa, Hsp70 promoter luciferase, luminescence, 10 µM. HeLa Hsp70 promoter luciferase reporter; scaled: vehicle 0, proteasome-inhibitor control 100%. activation, % at 10 µM. 200,000 compounds, 0.04% hits;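 active = activation above the mean across all tested compounds plus 3 SD, cutoff set per campaign, cut at about 5.5% in these data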
Insulin prom up = insulin promoter activators in MIN6 cells, imaging, high-content screening, mouse beta cells. 190,000 compounds, 0.3% hits. MIN6 insulin promoter-GFP reporter; active compounds read high. z-score at 5 µM;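 active = z-score above 3 at 5 µM with at least 500 cells counted in the well; inconclusive = wells under 500 cells, flagged as cytotoxic or low count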
A number is an active result; i = inactive; ? = inconclusive; nt = not tested or not shown.

SMILES	Wee1 stabilizer	Insulin prom inh	RBBP9 inh	MDM2 E3 inh	Hsp70 activator	Insulin prom up
CCc1nnc(NS(=O)(=O)c2ccc(NS(=O)(=O)c3ccc(NC(C)=O)cc3)cc2)s1	i	nt	i	i	i	nt
CC(=O)C1=C(O)C(=O)N(c2ccc(Br)cn2)C1c1ccc(F)cc1 (stereo not given)	11	nt	i	i	i	i
COc1ccc(CNS(=O)(=O)c2ccc(OC)cc2)cc1	i	i	i	i	i	i
O=C(C1CCC1)N1CCc2cc(S(=O)(=O)NCc3ccco3)ccc21	i	82	i	i	i	i
COc1ccc(CSCC(=O)N/N=C/c2ccccc2O)cc1	i	75	i	i	i	i
NS(=O)(=O)c1ccc(NC(=S)NCCc2ccccc2)cc1	i	nt	i	i	i	i
CSc1nc2cc(F)c(F)cc2n1C	i	86.5	i	i	i	i
Cc1ccc(C)c(Sc2ccc(NC(=O)CCl)cc2)c1	16	i	i	i	i	i
Cc1cc(C)c(S(C)(=O)=O)c(N(C)NC(=O)c2c(F)cccc2F)n1	i	i	i	i	i	i
Cn1ncc(Br)c1C(=O)Nc1cccc(C(F)(F)F)c1	i	nt	i	i	nt	i
Cn1c(=O)c2c(nc(Br)n2Cc2nnc(N)s2)n(C)c1=O	i	nt	i	nt	nt	i
CC1Cc2ccccc2N1C(=O)C12CCC(C)(C(=O)C1)C2(C)C (stereo not given)	i	94.6	i	i	i	i
Cc1noc(C)c1S(=O)(=O)N1CCC(C(=O)N2CCN(c3ccc(F)cc3)CC2)CC1	i	i	i	i	i	i
COc1cc(CC(NC(C)=O)C(=O)NC2CCN(c3nc(OC)nc(OC)n3)CC2)cc(OC)c1 (stereo not given)	i	nt	i	nt	nt	i
O=C1CC(c2ccc(O)c(O)c2)Oc2c1ccc(O)c2O (stereo not given)	nt	nt	nt	i	nt	i
NS(=O)(=O)c1ccc(NC=C2C(=O)OC3(CCCCC3)OC2=O)cc1	i	i	i	i	i	3.8
O=C(COc1ccc(Br)cc1)N/N=C1\SCC(=O)N1c1ccc(F)cc1	i	93	i	nt	i	i
CC(C)c1nnc(SCC(=O)NCc2ccco2)n1C	i	i	i	i	i	i
Nc1nc(Cl)nc2c1ncn2[C@@H]1O[C@H](CO)[C@@H](O)[C@H]1O	i	i	i	nt	i	nt
CCc1nnc(NS(=O)(=O)c2ccc(Nc3ccc4nonc4c3[N+](=O)[O-])cc2)s1	i	i	i	i	i	i
CC1(C)Cc2c(sc3c2C(=O)N(c2ccccc2)C2=NCCN23)CS1	i	i	i	i	i	i
O=C(COC(=O)/C=C/c1cccs1)Nc1nc(-c2ccccc2)cs1	i	i	i	i	i	i
CCC(CC)NC(=O)Nc1cccc(C)c1C	i	i	i	i	i	i
COc1ccc(/C=C/C(=O)c2ccoc2)cc1	12.7	i	i	i	i	nt
CCc1cc(=O)[nH]c(SCc2ccc(C)cc2)n1	i	nt	i	i	i	i
SMILES	Wee1 stabilizer	Insulin prom inh	RBBP9 inh	MDM2 E3 inh	Hsp70 activator	Insulin prom up
CCN=C(NCC)SC1CC(=O)N(c2ccccc2)C1=O (stereo not given)	i	nt	i	i	i	i
COc1ccc(C(=O)c2ccc(OC)c3cccc(O)c23)cc1OC	i	i	i	i	i	i
CC(=O)NC(=S)Nc1ccccc1N1CCCCC1	i	nt	i	i	i	i
CCn1cc(Cl)c(C(=O)N2N=C(c3ccc4ccccc4c3)CC2c2ccccc2O)n1 (stereo not given)	i	67	i	i	i	i
COc1ccc2c3c(cccc13)NN=C2C	i	79	15	nt	i	nt
CC(=O)c1c(O)c2ccccc2n(C)c1=O	i	nt	i	i	i	i
Cc1cc(=O)oc2cc(O)c(N=Nc3ccccc3)cc12	9.4	nt	i	i	nt	i
CCn1cc([N+](=O)[O-])c(C(=O)N2N=C(c3ccc4ccccc4c3)CC2c2ccccc2O)n1 (stereo not given)	i	i	i	i	i	nt
Cn1c(=O)[nH]c(=O)c2c1nc(N1CCCCCC1)n2CCSc1nc2ccccc2[nH]1	10.7	i	i	i	i	i
Cc1sc2ncnc(SCC(=O)NC3CC3)c2c1C	i	100	i	i	i	i
CC(=O)C1=C(O)C(=O)N(c2ccc(O)cc2)C1c1ccc([N+](=O)[O-])cc1 (stereo not given)	9.3	nt	i	i	i	i
c1ccc(CSC2=NNC(c3ccccn3)S2)cc1 (stereo not given)	i	nt	i	37	nt	?
CCOC(=O)C1=C(N)n2c(s/c(=C\c3cccnc3)c2=O)=C(C(=O)OC)C1c1cccnc1 (stereo not given)	10	i	i	nt	i	nt
O=C(c1c[nH]c2ccccc2c1=O)N1CCCCCC1	i	nt	i	i	i	i
Cc1ccc(NC(=O)N2CCCC(C(=O)O)C2)cc1 (stereo not given)	i	nt	i	nt	nt	i
O=C(/C=C/NNC(=O)c1ccccc1)c1ccc([N+](=O)[O-])cc1	i	i	i	i	i	nt
Cc1nn2c(=O)c3c4c(sc3nc2n1-c1ccccc1)COC(C)(C)C4	i	nt	i	i	nt	i
Cc1cccc(CCNC(=O)CCCOc2cc(=O)n(C)c3ccccc23)c1	i	i	i	i	i	i
S=C(c1ccc(-c2ccc(Br)cc2)o1)N1CCOCC1	10.1	nt	i	i	nt	i
CC(=O)c1c(COC(=O)c2ccncc2)nc2ccccc2[n+]1[O-]	i	nt	i	i	i	4.2
O=C(CSc1nc2ccccc2c(=O)n1NC(=O)c1ccccc1)c1ccccc1	i	i	i	i	i	i
C=CCn1c(COc2ccc(Cl)cc2)nnc1SCC(=O)c1c(N)n(C)c(=O)n(C)c1=O	10	nt	i	i	i	i
COc1ccc(-c2nc(C#N)c(N3CCC(C(N)=O)CC3)o2)cc1OC	i	75.0	i	i	i	i
CCN1CCN(c2cc(=O)n(Cc3ccc(F)cc3)c(=O)[nH]2)CC1	i	78	i	i	i	i
COc1ccc2oc(=O)c(-c3ccccc3C(=O)N3CCOCC3)cc2c1	i	i	i	i	i	i
O=C(CN1CCN(c2ccc([N+](=O)[O-])cc2)CC1)Nc1nccs1	i	77	i	i	i	i
N#CCCN1CCNCC1	i	68	i	i	i	i
COc1ccc(C(=O)NNC(=O)CSc2nnc(-c3cccnc3)o2)cc1	i	nt	i	i	i	i
CSc1ccccc1OC1CCN(Cc2ccccc2)CC1	i	i	i	i	i	i
Cc1ccccc1C(=O)N1CCC(C(N)=O)CC1	i	i	i	i	i	i
